tim23-1 inh = inhibits growth of tim23-1 mutant yeast; AID 463212; S. cerevisiae tim23-1 growth, BacTiter-Glo luminescence, 24 h; inhibition, % at 20 µM; 330,000 tested, 1.3% active;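 active = growth inhibition of the mutant yeast at or above 50%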;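 also: temperature-sensitive mutant grown at 25 °C; plate controls were DMSO-treated mutant yeast for no effect and medium wells lacking yeast for full effect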
UPR XBP1 act = adaptive UPR (XBP1) activation; CHO-XBP1 luciferase reporter, IRE1-XBP1 UPR activation, luminescence; percent of tunicamycin response, DMSO as zero; activation, % at 20 µM; 330,000 tested, 0.33% active; AID 463104;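 active = versus positive control, 20 µM dose yields 30% or more activation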;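 also: 100% = tunicamycin at 10 µg/mL and 0% = DMSO only wells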
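Material: CHO-XBP1 cells stably carrying IRE1-XBP1-driven luciferase reporter | Medium: F12 with 10% serum | Compound dosing: 20 µM single concentration, DMSO 1% | Incubation: Overnight seeding at 37 °C, 6 h compound treatment at 37 °C | Detection: Steady-Glo luminescence read | Read-out basis: % activation of reporter signal versus tunicamycin and DMSO controls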
TIM10 inh = inhibits growth of TIM10 yeast strain. S. cerevisiae TIM10 strain growth, BacTiter-Glo luminescence, 24 h. inhibition, % at 10 µM. 330,000 tested, 1.4% active. AID 463195;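 active = inhibition of 40% or more at the single tested concentration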;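 also: wild-type TIM10 isogenic control strain grown at permissive 25 °C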
CHOP UPR activ = activators of apoptotic arm of unfolded protein response (CHOP); activation, % at 10 µM; AID 449763; CHO-CHOP luciferase reporter, UPR activation, luminescence; percent of tunicamycin response over DMSO baseline; 330,000 tested, 0.34% active;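 active = at 10 µM dose, activation of 40% or more, normalized to positive control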;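 also: 100% = tunicamycin at 10 µg/mL and 0% = DMSO alone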
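System: CHO-CHOP luciferase reporter cell line; amount: 500 cells/well; buffer or medium: F12 medium containing 10% fetal bovine serum; incubation: 6 h compound exposure at 37 °C after overnight seeding; measured by: luciferase luminescence after 10 min with Steady-Glo reagent; evaluation: % reporter activation, DMSO baseline versus tunicamycin full activation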
tim10-1 inh = inhibits growth of tim10-1 mutant yeast. S. cerevisiae tim10-1 ts strain growth, BacTiter-Glo, 24 h. inhibition, % at 20 µM. 330,000 tested, 2.2% active. AID 463190;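 active = inhibition of at least 40%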;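 also: mutant grown at 25 °C; 0% = DMSO wells with yeast and 100% = wells holding no yeast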
UPR XBP1 confirm = adaptive UPR (XBP1) activation, confirmed. shares compounds with UPR XBP1 act. CHO-XBP1 IRE1-XBP1 luciferase reporter, luminescence. activation, % at 20 µM. 1,000 tested, 63% active. AID 485299;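 active = reporter signal at least 30% of the positive control's activation in two or more of four replicate wells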;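 also: plate controls were DMSO negative control for no effect and tunicamycin 10 µg/mL positive control for full effect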
tim10-1 confirm = tim10-1 yeast growth inhibition, confirmed. shares compounds with tim10-1 inh. S. cerevisiae tim10-1 ts strain growth, BacTiter-Glo, 24 h. inhibition, % at 20 µM. 7,400 tested, 56% active;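 active = inhibition of yeast growth at or above a set limit in either of two repeat tests at 20 µM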;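 also: tim10-1 mutant grown at permissive 25 °C to find synthetic lethal compounds; 0% = DMSO yeast wells and 100% = medium wells without yeast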
Starred values were filed as active, the others as inactive; · = not tested or not shown. Sampled rows, rich in hits. Any-hit rate of the full collection: about 3.9%.

SMILES | tim23-1 inh | UPR XBP1 act | TIM10 inh | CHOP UPR activ | tim10-1 inh | UPR XBP1 confirm | others
CCCCCCCCCCOC(=O)Cn1c(COc2ccccc2C)[n+](C)c2ccccc21 | -17.6 | 60.0* | 24.8 | 20.5 | 70.0* | 72.2* | tim10-1 confirm=-63.2
Cc1cccc(CSc2nc3c(cc2C#N)CCC3)c1 | -6.1 | 1.5 | -11.6 | 1.5 | 19.5 | ·
O=S(=O)(NC1CC2CCC1C2)c1ccc2c(c1)OCCO2 (configuration not stated) | -21.6 | -2.9 | -27.1 | 2.1 | -24.7 | ·
Cc1sc(NC(=O)c2ccco2)c(C(c2cccnc2)N2CCN(c3ccc(F)cc3)CC2)c1C (configuration not stated) | 39.3 | 32.6* | 27.5 | 16.7 | 37.1 | 18.3
COc1ccc2c(c1)[nH]c1c(=O)n(/N=C/C3C(C)C=C(C)CC3C)c(=O)[nH]c12 (configuration not stated) | 5.4 | 55.8* | 15.2 | 2.1 | 8.2 | 86.0*
CC(=O)NC1c2ccccc2C(=O)N1Cc1ccccc1 (configuration not stated) | -10.0 | -1.1 | -0.1 | -0.3 | 13.9 | ·
O=C(O)COc1c(-c2ccco2)oc2ccccc2c1=O | 0.1 | -1.5 | 14.0 | 2.0 | -2.8 | ·
Cc1ccc(C2Nc3cccc4cccc(c34)N2)s1 | 42.3 | 0.2 | 17.7 | 3.5 | 23.2 | ·
CCN1C(=O)/C(=C2/Sc3ccc(OC)cc3N2C)SC1=Nc1cccc(O)c1 | -5.2 | 69.6* | 11.5 | 17.6 | 14.3 | 18.3
Cc1cnc(Nc2nc3ccccc3o2)nc1C(=O)Nc1cccc(C(F)(F)F)c1 | 3.3 | 45.3* | 13.9 | 2.5 | 1.5 | 9.3
COc1cc([C@@H]2c3cc4c(cc3[C@@H](O)[C@H]3COC(=O)[C@H]23)OCO4)cc(OC)c1O[Si](C)(C)C(C)(C)C | 10.3 | 58.1* | 17.9 | 1.5 | 0.5 | 48.3*
Cc1ccc(S(=O)(=O)CCC(=O)OCn2nnc3ccccc3c2=O)cc1 | 13.0 | -3.1 | 9.1 | 1.0 | 28.5 | ·
O=C(NCc1ccccn1)c1cccc(S(=O)(=O)Nc2ccccc2Cl)c1 | 6.7 | -0.7 | 1.8 | -1.3 | 4.1 | ·
NC(Cc1ccccc1)C(O)(c1ccccc1)c1ccccc1 (configuration not stated) | 27.4 | -3.7 | 18.7 | -0.5 | 15.6 | ·
CC(C)(c1ccccc1)c1ccc(OCC(O)CNC2CCN(Cc3ccccc3)CC2)cc1 (configuration not stated) | -88.8 | 53.2* | -17.4 | 12.1 | -189.1 | 9.3
CC1=CC(C)[C@H](/C=N/n2c(=O)[nH]c3c([nH]c4ccc(Br)cc43)c2=O)C(C)C1 (some centres not stated) | -0.9 | 80.1* | 12.3 | 30.4 | 9.9 | 99.8*
COc1ccccc1NS(=O)(=O)c1ccc(-c2cnc(C3CC3)o2)cc1 | 26.3 | 4.7 | -10.7 | 0.7 | 30.5 | ·
O=C1OC(c2ccco2)=N/C1=C\c1ccc(-c2cccc(C(F)(F)F)c2)o1 | 28.5 | -1.2 | 26.7 | 0.1 | 45.8* | · | tim10-1 confirm=22.7
N/C(=N\OC(=O)c1ccc2c(c1)OCO2)c1cccnc1 | 9.9 | -6.5 | 5.2 | -6.8 | 13.7 | ·
COc1ccc(N2CCN(CC(=O)Nc3ccccc3C(=O)NCc3ccccc3)CC2)cc1 | 31.5 | -5.5 | 5.9 | 1.5 | 12.5 | ·
CCOc1ccccc1/C=N/NC(=O)c1c(C)nc2ccc(Br)cn12 | 27.8 | -2.0 | 31.2 | 1.3 | 23.6 | ·
CC(C)Oc1ccc(C(=O)NCC(=O)N2CCN(S(=O)(=O)/C=C/c3ccccc3)CC2)cc1 | 20.0 | -2.7 | 11.7 | 0.8 | 13.1 | ·
Cc1nn(-c2ccccc2)c2c1C(c1ccncc1)C(C#N)=C(N)O2 (configuration not stated) | 7.7 | -6.8 | 14.8 | 1.5 | 22.1 | ·
COc1ccccc1CCNC(=O)C1CCN(c2nnc(C)c3c(C)n(-c4ccc(C)cc4)nc23)CC1 | 7.0 | 114.1* | -1.7 | 5.3 | 12.4 | 138.6*
CCOc1ccccc1CNC(=O)C1CCN(c2nnc(C)c3c(C)n(-c4ccc(C)cc4)nc23)CC1 | 3.9 | 63.9* | 11.1 | 34.6 | -1.0 | 85.0*
SMILES | tim23-1 inh | UPR XBP1 act | TIM10 inh | CHOP UPR activ | tim10-1 inh | UPR XBP1 confirm | others
Cc1ccc(-c2csc(NC(=O)C3=NN(C4CCS(=O)(=O)C4)C(=O)CC3)n2)cc1 (configuration not stated) | -5.4 | -0.6 | -4.7 | 1.4 | -7.7 | ·
CCCCOc1ccccc1NC(=O)Cn1c(-c2nonc2N)nc2ccccc21 | -42.7 | 101.2* | -27.3 | 9.8 | 13.4 | 81.6*
CC(=O)Nc1c(I)c(C(=O)N[C@H]2C(O)O[C@H](CO)[C@@H](O)[C@@H]2O)c(I)c(N(C)C(C)=O)c1I (some centres not stated) | 16.5 | -6.5 | 10.2 | 0.2 | 1.1 | ·
O=C(Nc1nc(-c2cccnc2)cs1)c1cccc([N+](=O)[O-])c1 | -12.7 | 31.3* | 7.8 | 7.2 | 10.4 | 11.5
COc1cc(OC)cc(C(=O)Nc2ccc3nc4n(c(=O)c3c2)CCCCC4)c1 | 19.2 | 32.4* | 2.1 | 6.4 | 31.2 | 36.0*
CCOC(=O)c1cc2c(ccn2-c2ccc(F)cc2)n1CC(=O)N1CCN(C(=O)c2ccco2)CC1 | -7.7 | 44.9* | 10.5 | 0.3 | 0.3 | 11.2
O=C(Nc1cccc(-c2cnc3ccccc3n2)c1)c1cccc(NC(=O)c2ccco2)c1 | -2.8 | 35.7* | 27.8 | 21.8 | 8.3 | 28.1
O=C(Nc1ccc(NC(=O)c2ccc3c(c2)OCCO3)cc1)c1ccccc1 | -14.4 | -9.4 | -10.6 | 1.3 | -23.4 | ·
COc1cccc(/C=N/Nc2ccc([N+](=O)[O-])cn2)c1O | 40.3 | 64.8* | 23.8 | 17.4 | 9.1 | 63.5*
O=C(Cc1ccc(S(=O)(=O)N2CCOCC2)s1)Nc1ccc(S(=O)(=O)N2CCCCC2)cc1 | 3.3 | 0.7 | 21.2 | -0.4 | 8.4 | ·
Cc1ccn2cc(-c3cccc(NC(=O)C(C)C)c3)nc2c1 | 7.7 | 2.3 | 5.5 | 5.5 | 23.3 | ·
Cc1ccc2nc(SCC(=O)Nc3cc(C(F)(F)F)ccc3N3CCOCC3)[nH]c2c1 | 6.3 | 35.4* | 14.6 | 2.0 | 11.7 | 39.7*
CC1CCC(C(C)C)C(OC(=O)Cn2c(-c3ccc(Cl)cc3)[n+](C)c3ccccc32)C1 (configuration not stated) | 14.3 | 86.8* | 12.2 | 9.0 | 10.7 | 86.0*
CCCc1cc(=O)[nH]c(SCC(=O)NC(=O)NC2CCCC2)n1 | 11.0 | -3.6 | -0.3 | -0.3 | -1.9 | ·
O=C(O)c1ccc(CNCc2cccc(Oc3ccccc3)c2)cc1 | 2.6 | -4.3 | 10.7 | -1.1 | -10.8 | ·
COc1ccc(-c2ccc(C#N)c(SCC(=O)Nc3sc4c(c3C#N)CCC4)n2)cc1OC | -6.3 | 40.6* | -9.4 | 27.9 | 13.5 | 55.8*

Assay outcomes: PubChem, Sanford-Burnham Center for Chemical Genomics
